Screening results: PubChem, Broad Institute
FN deposit inh: fibronectin deposition inhibition; AH1F fibroblasts, Alexa488-fibronectin deposition fluorescence, overnight; AID 743247; actives 0.086% (n = 350,000); inhibition, % at 12.6 µM;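 active = mean inhibition across replicates of 30% or more, regardless of how many single replicates reach that level; inconclusive = mean under 30% yet at least half of replicates reach 30%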;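 also: positive control wells lacked labelled fibronectin entirely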
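Assay system: AH1F fibroblasts assembling fluorescent fibronectin matrix; Amount: 10000 AH1F cells per well; Buffer or medium: DMEM, 2% serum; Probe or stimulus: Alexa488-fibronectin, 24 nM final in well; Doses: single compound dose, delivered by pin transfer; Incubation: 1 h adhesion, overnight exposure; Measured by: fluorescence 485/525 nm; Read-out: fibronectin deposition inhibition.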
PAX8 reporter: PAX8 transcriptional activity inhibition | RMG-I TPO-luciferase reporter, SteadyGlo, 24 h | inhibition, % at 12.6 µM | actives 1.2% (n = 360,000);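 active = mean replicate inhibition at least 60% with every replicate also reaching 60%; inconclusive = only one of the two criteria is met; inactive = mean below 60% and not all replicates reaching 60%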;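 also: luciferase light reporting Pax8 driven TPO promoter activity; plate controls were median of neutral control wells for no effect and mitoxantrone controls for full effect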
RAD52 inh: blocks human RAD52 DNA annealing; P43351; recombinant RAD52 DNA annealing, FRET fluorescence; inhibition, % at 18.7 µM; actives 0.46% (n = 360,000);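 active = every replicate showing at least 50% inhibition; inconclusive = mean inhibition at least 50% but not in every replicate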
RAD54 branch: inhibitors of human RAD54 branch migration. Q92698. RAD54 Holliday junction branch migration, FAM/BHQ fluorescence. inhibition, % at 10.4 µM. actives 0.14% (n = 360,000);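 active = mean normalized replicate activity at least 40 and at least half of replicates scoring 40 or more; inconclusive = only one of the two criteria met; inactive = mean below 40 and under half of replicates reaching 40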;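 also: 0% = median of neutral control wells and 100% = median of positive control wells; inhibitors cause a drop in the FAM fluorescence signal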
Target sequence (Q92698 whole entry, looked up): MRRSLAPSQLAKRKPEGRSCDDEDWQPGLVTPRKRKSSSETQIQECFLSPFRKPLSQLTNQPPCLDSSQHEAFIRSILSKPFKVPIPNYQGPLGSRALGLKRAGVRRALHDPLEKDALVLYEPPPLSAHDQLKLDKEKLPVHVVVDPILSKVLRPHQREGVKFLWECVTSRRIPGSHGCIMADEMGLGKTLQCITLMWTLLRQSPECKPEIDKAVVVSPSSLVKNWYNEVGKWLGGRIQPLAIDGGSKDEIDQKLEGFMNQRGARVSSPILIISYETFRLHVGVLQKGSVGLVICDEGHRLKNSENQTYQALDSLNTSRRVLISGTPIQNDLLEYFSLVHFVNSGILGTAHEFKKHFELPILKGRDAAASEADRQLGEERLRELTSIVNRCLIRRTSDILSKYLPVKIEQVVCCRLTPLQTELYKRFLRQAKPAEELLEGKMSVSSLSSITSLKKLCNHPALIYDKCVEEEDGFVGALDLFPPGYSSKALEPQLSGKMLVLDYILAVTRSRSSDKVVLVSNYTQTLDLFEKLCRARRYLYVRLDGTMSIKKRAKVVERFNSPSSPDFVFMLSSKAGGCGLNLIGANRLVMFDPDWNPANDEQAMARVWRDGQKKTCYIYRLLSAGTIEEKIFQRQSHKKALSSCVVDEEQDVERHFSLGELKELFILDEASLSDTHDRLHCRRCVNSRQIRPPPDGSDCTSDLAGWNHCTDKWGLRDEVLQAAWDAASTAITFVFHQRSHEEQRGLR
Rad54 DNA ctr: binds DNA, flagging false Rad54 inhibitor hits. shares compounds with RAD54 branch. Acridine orange-DNA displacement, fluorescence polarization, 20 min. AC50, µM (series often up to 35 µM), inactives show at the highest dose activity change, negative = DNA binding. actives 8% (n = 460). AID 651673;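 active = signal drop giving an AC50 within twice the top valid tested concentration of each sample, actives reach about 35 µM in these data; inactive = activity opposite to expected, plus the rest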;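 also: polarization loss reports compound binding to salmon sperm DNA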
DNA binder FP: DNA binding artifact in RAD52 counter-screen. shares compounds with RAD52 inh. Salmon sperm DNA/acridine orange FP displacement. AC50, µM. actives 8% (n = 1,000). AID 652128;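 active = fitted half-maximal concentration for signal loss at or below twice the highest dose tested, in every separate run, actives reach about 64 µM in these data; inconclusive = runs disagree, or flat partial signal loss, or poor fit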
* = called active by the depositor; i = inactive; ? = inconclusive; nt = no result shown. Sampled rows, rich in hits. Any-hit rate of the full collection: about 1.3%.

SMILES	FN deposit inh	PAX8 reporter	RAD52 inh	RAD54 branch	Rad54 DNA ctr	DNA binder FP
CN1c2ccc(-c3ccc(F)cc3)cc2[C@H]2[C@H](CCN2S(=O)(=O)c2ccc(F)cc2)[C@H]1CO	-16.3	-3.1	nt	-2.6	nt	nt
COc1ccc2c(c1)CC1c3c(cc4c(c3-2)OCO4)CC[N+]1(C)[O-] (centres undefined)	2.7	5.4	82.4*	61.5*	nt	?
Cc1ccc2c(c1)N(Cc1ccccc1)C(=O)C(C)S2 (centres undefined)	nt	2.2	0.8	7.2	nt	nt
CCSC(=O)NC12CC3CC(CC(C3)C1)C2	nt	nt	-15.9	8.2	nt	nt
CO[C@H]1CN(C)C(=O)c2cc(NC(=O)Nc3ccccc3)ccc2OC[C@H](C)N(CC2CC2)C[C@@H]1C	16.1	nt	15.8	1.4	nt	nt
O=[N+]([O-])c1cccc2c3c([nH]c12)CCCC3	5.9	4.1	4.1	-2.6	nt	nt
O=C(Nc1ccc(OCC(F)(F)C(F)F)cc1)c1ccncc1	23.4	-0.4	-1.0	1.3	nt	nt
OC1CC2CCC(C1)N2CCCN1c2ccccc2Sc2ccc(Cl)cc21 (centres undefined)	7.4	22.2	90.5*	18.4	nt	i
CN(C)CCCN(C(=O)c1ccco1)c1nc(-c2ccc(Cl)cc2)cs1	1.6	-7.8	52.0*	53.0*	-15.9%	i
O=C(NC1CCS(=O)(=O)C1)c1ccccc1Cl (centres undefined)	0.4	-5.6	-15.3	-12.1	nt	nt
COc1ccc(Nc2cc(C)nc3ccc(OC)cc23)cc1	5.4	-0.2	55.5*	64.0*	3.5%	i
COc1ccc(-c2cnc3c(NC(C)=O)cc(-c4cccc(C(=O)NCCN(C)C)c4)cn23)cc1OC	5.1	-16.7	100.8*	76.4*	1.2%	i
CCN(CC)CCNc1nc(SC)nc2sc3c(c12)CCN(C)C3	2.1	9.7	55.9*	53.0*	5.9%	i
CN(C)CCNC(=O)c1cccc(-c2cnc3c(NC=O)cc(-c4ccccc4F)cn23)c1	nt	50.8	96.4*	63.0*	5.6%	i
O=C(Nc1cc2c(cc1Cl)OCCCO2)c1ccco1	nt	nt	nt	-9.5	nt	nt
O=C(O)c1ccccc1C(=O)Nc1cccc([N+](=O)[O-])c1	-5.7	-23.7	-16.2	nt	nt	nt
O=C(Nc1ccc(Nc2ccncc2)cc1)c1ccc(Nc2ccnc3ccc([N+](=O)[O-])cc23)cc1	-39.8	1.1	93.6*	128.3*	4.1%	i
Cc1ccc2nc3c(c(Nc4ccc(O)cc4)c2c1)CCC3	-3.3	-1.5	45.7	66.6*	-1.0%	i
C[C@H](CO)N1C[C@H](C)[C@@H](CN(C)S(=O)(=O)c2ccc(Cl)cc2)OCc2ccccc2-c2c(n(C)c3ccccc23)C1=O	-15.2	nt	8.8	-2.8	nt	nt
CCSc1ccc2c(c1)N(CCCN1CCN(C)CC1)c1ccccc1S2	-6.7	8.5	63.2*	25.9	nt	i
Cc1ccc(S(=O)(=O)/N=C2\C=C(Nc3cccc(C(=O)O)c3)C(=O)c3ccccc32)cc1	3.3	-43.7	2.3	4.5	nt	nt
CCN(CC)CCCN(C(=O)c1ccc(OC)cc1)c1nc(-c2ccc(OC)cc2)cs1	-0.1	12.1	56.9*	15.6	nt	i
CC(C)c1ccc(NS(=O)(=O)c2ccc3c(c2)oc(=O)n3C)cc1	-4.6	-5.1	-29.8	-6.7	nt	nt
CCN(CC)CCNC(=O)C(=O)NCC1OCCN1S(=O)(=O)c1cccs1 (centres undefined)	nt	3.9	53.8*	-6.6	nt	i
O=C(Nc1c(C(=O)N2CCCCC2)cnn1-c1ccccc1)c1ccccc1	-6.2	-2.6	-11.8	-4.1	nt	nt
SMILES	FN deposit inh	PAX8 reporter	RAD52 inh	RAD54 branch	Rad54 DNA ctr	DNA binder FP
CCN(CC)CCN1CCN(c2cncc(-c3cccc(N)c3)n2)CC1	-3.4	-11.8	99.0*	73.2*	-11.2%	i
O=C(O)CCCCC1CCSS1 (centres undefined)	-2.1	-1.8	0.7	8.1	nt	nt
Cc1cc(-c2cc(NC=O)c3ncc(-c4cccc(C(=O)NCCN(C)C)c4)n3c2)cc(C)c1O	6.9	4.3	91.8*	62.0*	-4.2%	i
CN(C)CCNC(=O)c1cccc(-c2cnc3c(NC=O)cc(-c4ccc(C(=O)N5CCOCC5)cc4)cn23)c1	7.4	-0.1	62.6*	?	-5.2%	i
COc1cccc2sc3cc(NCCCN4CCOCC4)ccc3c(=O)c12	-4.2	-39.7	62.2*	78.2*	3.2%	i
COc1ccc(OC)c2sc(N(CCN(C)C)C(=O)c3ccc4ccccc4c3)nc12	3.5	-0.4	93.2*	69.2*	4.9%	i
COc1ccc2nc3cc(Cl)ccc3c(Nc3ccc(O)c(CN4CCN(C)CC4)c3)c2c1	-1.0	-33.1	103.8*	nt	nt	6.08µM*
O=C(CCC1CCCCC1)NCCS(=O)(=O)N1CCN(c2ccccc2F)CC1	8.5	3.7	-9.3	nt	nt	nt
CC(C)CCNC1=NCCCCC1	nt	nt	nt	-3.0	nt	nt
CC(C)OCC(O)CN1CCN(CCN2C(=O)c3cccc4cccc(c34)C2=O)CC1 (centres undefined)	5.4	-12.2	93.5*	79.0*	-13.4%	i
COCC(=O)Nc1ccc2c(c1)[C@@H]1C[C@@H](CC(=O)N3CCc4ccccc4C3)O[C@H](CO)[C@@H]1O2	nt	nt	-4.6	1.0	nt	nt
N#CCCn1nc(Cc2cccc3ccccc23)c(C#N)c1N	-1.2	-0.1	-4.7	-4.7	nt	nt
CCOC(=O)Nc1ccc2nc(Sc3ccc(Cl)cc3)sc2c1	11.4	23.3	-11.8	3.3	nt	nt
COc1cccc(-c2cnc3c(NC(C)=O)cc(-c4cccc(C(=O)NCCN(C)C)c4)cn23)c1	0.7	20.3	99.9*	78.2*	0.1%	i
CN1CCN(c2ccc(NC(=O)c3ccc(-c4ccccc4F)o3)cc2)CC1	-5.4	-121.3	10.3	24.2	nt	i
CN(C)CCN(C(=O)c1ccc2c(c1)OCCO2)c1nc2cc3c(cc2s1)OCO3	nt	-36.7	0.2	33.7	nt	nt
COc1ccc(-c2cc3nc(NCCCN(C)C)n(C)c(=O)c3s2)cc1OC	7.7	-28.8	83.8*	68.6*	-5.7%	i
CN(C)CCCNC(=S)NCC(c1ccc(Cl)cc1Cl)c1c[nH]c2ccccc12 (centres undefined)	9.4	29.0	56.3*	-6.8	nt	i
O=C(C[C@@H]1CC[C@@H]2[C@H](COC[C@@H](O)CN2C(=O)Nc2ccc3c(c2)OCO3)O1)N1CCN(c2ccccc2)CC1	-9.2	nt	-9.9	0.6	nt	nt
COc1ccc(-n2cnnc2SCC(=O)NC2CCCCC2)cc1	-11.6	-8.1	9.0	-0.8	nt	nt
CCCCCC[N+](C)(C)CC/C=C1/c2ccccc2Sc2ccc(Cl)cc21	11.6	49.8	63.0*	nt	nt	i
Cn1c2ccccc2c(=O)c2cc(NCCCN3CCOCC3)ccc21	16.4	-418.2	70.4*	115.7*	1.9%	i
Nc1cc2ccncc2c2ccccc12	11.5	-45.1	59.8*	69.7*	-13.8%	i
CC(=O)Nc1cc(-c2cccc(C(=O)NCCN(C)C)c2)cn2c(-c3ccc(C(C)=O)cc3)cnc12	-3.3	-15.8	70.6*	100.8*	-18.3%	i
CN1CCC[C@H]1CCNc1ccc2c(=O)c3ccccc3n(C)c2c1	nt	-336.3	50.5*	89.9*	-10.3%	i
Cc1nnsc1NC(=O)OCC(C)C	nt	nt	nt	0.0	nt	nt
O=C(CCN1CCC(c2ccccc2)C1)c1ccccc1 (centres undefined)	nt	nt	-8.5	-1.1	nt	nt
